Columns and labels:
Type in all cases: functional
[1] = test system: Plasmodium berghei; assay: Change in mean survival time of Plasmodium berghei infected mice (Mus musculus) on 1.25 mg/kg subcutaneous dose
[2] = test system: Plasmodium berghei; assay: Difference in mean survival time of Plasmodium berghei infected mice (Mus musculus) after 10 mg/kg subcutaneous dose
[3] = test system: Plasmodium berghei; assay: Change in mean survival time of Plasmodium berghei infected mice (Mus musculus) after […] subcutaneous dose
[4] = test system: Plasmodium berghei; assay: Change in mean survival time for control (average 6.2 days) versus treated mice (Mus musculus) after 20 mg/kg subcutaneous dose
[5] = test system: Plasmodium berghei; assay: Change in mean survival time for control (average 6.2 days) versus treated mice (Mus musculus) after 320 mg/kg subcutaneous dose
[6] = test system: Plasmodium berghei; assay: Change in mean survival time for control (average 6.2 days) versus treated mice (Mus musculus) after 40 mg/kg subcutaneous dose
[7] = test system: Plasmodium berghei; assay: Change in mean survival time of Plasmodium berghei infected mice (Mus musculus) after 5 mg/kg subcutaneous dose
[8] = test system: Plasmodium berghei; assay: Change in mean survival time in control (average 6.2 days) versus treated mice (Mus musculus) after 80 mg/kg subcutaneous dose
[9] = test system: Plasmodium berghei; assay: (§1) Change in mean survival time for control (average 6.2 days) versus treated mice (Mus musculus) 72 hrs after […] subcutaneous dose
[10] = test system: Plasmodium berghei; assay: as §1; remark: listed apart in the source
[11] = test system: Mus musculus; assay: Antimalarial activity of compound administered as a single subcutaneous dose of 10mg/kg, 72 hrs post infection measured as number of mice (Mus musculus) surviving at 60 days post infection
Summary of the method: (§2)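 Mice were infected with a normal drug-sensitive Plasmodium berghei strain. At 72 h postinfection each received one subcutaneous dose of compound dissolved or suspended in peanut oil, in five-mouse groups per dose. The read-out was the number of mice alive at 60 days postinfection, which were scored as cured.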

[12] = test system: Plasmodium berghei; assay: Antimalarial activity as 60-day survivors in Plasmodium berghei infected mice (Mus musculus) after single 160mg/kg subcutaneous dose 72 hr post infection; summary of the method: as §2
[13] = test system: Plasmodium berghei; assay: Antimalarial activity as 60-day survivors in infected mice (Mus musculus) after single 20 mg/kg subcutaneous dose 72hr post infection; summary of the method: as §2
[14] = test system: Plasmodium berghei; assay: Antimalarial activity as 60-day survivors in infected mice (Mus musculus) after single 320mg/kg subcutaneous dose 72 hr post infection; summary of the method: as §2
[15] = test system: Mus musculus; assay: Antimalarial activity, administered as a single subcutaneous dose of 40 mg/kg, 72 hrs post infection measured as number of mice (Mus musculus) surviving at 60 days post infection; summary of the method: as §2
[16] = test system: Mus musculus; assay: Antimalarial activity, administered as a single subcutaneous dose of 640 mg/kg, 72 hrs post infection measured as number of mice (Mus musculus) surviving at 60 days post infection; summary of the method: as §2
[17] = test system: Mus musculus; assay: Antimalarial activity, administered as a single subcutaneous dose of 80 mg/kg, 72 hrs post infection measured as number of mice (Mus musculus) surviving at 60 days post infection; summary of the method: as §2
[18] = test system: Plasmodium berghei; assay: Antimalarial activity in primary screen
[19] = test system: Plasmodium berghei; assay: Change in mean survival time for control (average 6.2 days) versus treated mice (Mus musculus) 72 hrs after 5 mg/kg subcutaneous dose
[20] = test system: Plasmodium berghei; assay: Change in mean survival time for control (average 6.2 days) versus treated mice (Mus musculus) 72 hrs after 640 mg/kg subcutaneous dose
[21] = test system: Plasmodium berghei; assay: Change in mean survival time for control (average of 6.2 days) versus treated mice (Mus musculus) 72 hrs after 80 mg/kg subcutaneous dose
[22] = test system: Plasmodium berghei; assay: Change in mean survival time for control (average 6.2 days) versus treated mice (Mus musculus) 72 hrs after 10 mg/kg subcutaneous dose
[23] = test system: Plasmodium berghei; assay: Change in mean survival time for control (average 6.2 days) versus treated mice (Mus musculus) 72 hrs after 160 mg/kg subcutaneous dose
[24] = test system: Plasmodium berghei; assay: Change in mean survival time for control (average 6.2 days) versus treated mice (Mus musculus) 72 hrs after […] subcutaneous dose
[25] = test system: Plasmodium berghei; assay: Change in mean survival time for control (average 6.2 days) versus treated mice (Mus musculus) 72 hrs after 20 mg/kg subcutaneous dose
[26] = test system: Plasmodium berghei; assay: Change in mean survival time for control (average 6.2 days) versus treated mice (Mus musculus) 72 hrs after 320 mg/kg subcutaneous dose
[27] = test system: Plasmodium berghei; assay: Difference in mean survival time in mice (Mus musculus) (control = 6.2 days) after single 40mg/kg subcutaneous dose 72hr post infection
[28] = test system: Plasmodium berghei; assay: Change in mean survival time for control (average 6.2 days) versus treated mice (Mus musculus) after 160 mg/kg subcutaneous dose
[29] = test system: Mus musculus; assay: Antimalarial activity of compound administered as a single subcutaneous dose of 5mg/kg, 72-h postinfection measured as number of mice (Mus musculus) surviving at 60 days postinfection; summary of the method: as §2

## CN(C)Cc1cc(Nc2cc[n+]([O-])c3cc(Cl)ccc23)cc(-c2ccc(Cl)cc2)c1O
[1]
  Delta MST: 0 days
[2]
  Delta MST: 17.8 days
[3]
  Delta MST: 5 days
[4]
  Delta MST: 27.8 days
[5]
  Delta MST: 17.9 days
[6]
  Delta MST: 26.3 days
[7]
  Delta MST: 17.6 days
[8]
  Delta MST: 21.9 days
[9]
  Delta MST: 20.7 days
[10]
  Delta MST: 0 days
[11]
  No. of mice cured: 1
[12]
  No. of mice cured: 5
[13]
  No. of mice cured: 3
[14]
  No. of mice cured: 3
[15]
  No. of mice cured: 3
[16]
  No. of mice cured: 1
[17]
  No. of mice cured: 3

## CCN(CC)Cc1cc(Nc2ccnc3cc(Cl)ccc23)cc(-c2cccc(F)c2F)c1O
[18]
  ED30: 8.7 mg/kg
[19]
  Delta MST: 13.7 days
[20]
  Delta MST: 19.8 days
[21]
  Delta MST: 33.3 days
[10]
  Delta MST: 0.7 days
[22]
  Delta MST: 16.7 days
[23]
  Delta MST: 35.1 days
[24]
  Delta MST: 6.7 days
[25]
  Delta MST: 22.2 days
[26]
  Delta MST: 19.8 days
[27]
  Delta MST: 39.4 days
[11]
  No. of mice cured: 1
[12]
  No. of mice cured: 2
[13]
  No. of mice cured: 2
[14]
  No. of mice cured: 4
[15]
  No. of mice cured: 3
[16]
  No. of mice cured: 4
[17]
  No. of mice cured: 3

## CC(C)(C)NCc1cc(Nc2ccnc3cc(Cl)ccc23)cc(-c2ccc(F)cc2)c1O
[19]
  Delta MST: 8.9 days
[20]
  Delta MST: 14.4 days
[21]
  Delta MST: 12.4 days
[10]
  Delta MST: 1.7 days
[22]
  Delta MST: 16.5 days
[23]
  Delta MST: 11.9 days
[24]
  Delta MST: 7.5 days
[25]
  Delta MST: 18 days
[26]
  Delta MST: 16.6 days
[27]
  Delta MST: 15.2 days
[11]
  No. of mice cured: 1
[12]
  No. of mice cured: 1
[13]
  No. of mice cured: 1
[15]
  No. of mice cured: 3
[17]
  No. of mice cured: 1

## CCN(CC)Cc1cc(Nc2cc[n+]([O-])c3cc(Cl)ccc23)cc(-c2ccc(Cl)cc2)c1O
[18]
  ED30: 9.2 mg/kg
[1]
  Delta MST: 0.7 days
[2]
  Delta MST: 14.2 days
[3]
  Delta MST: 1.3 days
[4]
  Delta MST: 20.9 days
[6]
  Delta MST: 36.9 days
[7]
  Delta MST: 5.7 days
[11]
  No. of mice cured: 2
[12]
  No. of mice cured: 5
[13]
  No. of mice cured: 3
[14]
  No. of mice cured: 5
[15]
  No. of mice cured: 4
[16]
  No. of mice cured: 5
[17]
  No. of mice cured: 5

## CC(C)(C)NCc1cc(Nc2cc[n+]([O-])c3cc(Cl)ccc23)cc(-c2ccccc2)c1O
[1]
  Delta MST: -0.3 days
[2]
  Delta MST: 12.5 days
[28]
  Delta MST: 23.2 days
[3]
  Delta MST: -0.1 days
[4]
  Delta MST: 21 days
[5]
  Delta MST: 14.5 days
[6]
  Delta MST: 21 days
[7]
  Delta MST: 4.5 days
[8]
  Delta MST: 15.5 days
[9]
  Delta MST: 14 days
[12]
  No. of mice cured: 2
[13]
  No. of mice cured: 1
[14]
  No. of mice cured: 3
[15]
  No. of mice cured: 1
[16]
  No. of mice cured: 3
[17]
  No. of mice cured: 1

## CCN(CC)Cc1cc(Nc2ccnc3cc(Cl)ccc23)cc(-c2ccccc2)c1O
[18]
  ED30: 10.4 mg/kg
[19]
  Delta MST: 0.7 days
[10]
  Delta MST: 0.3 days
[22]
  Delta MST: 11.9 days
[24]
  Delta MST: 0.3 days
[11]
  No. of mice cured: 2
[12]
  No. of mice cured: 5
[13]
  No. of mice cured: 5
[14]
  No. of mice cured: 5
[15]
  No. of mice cured: 5
[16]
  No. of mice cured: 5
[17]
  No. of mice cured: 5

## CC(C)(C)NCc1cc(Nc2ccnc3cc(Cl)ccc23)cc(-c2ccc(C(F)(F)F)cc2)c1O
[19]
  Delta MST: 11.8 days
[20]
  Delta MST: 11.7 days
[21]
  Delta MST: 10.7 days
[10]
  Delta MST: 0.2 days
[22]
  Delta MST: 10.4 days
[23]
  Delta MST: 9.1 days
[24]
  Delta MST: 3.4 days
[25]
  Delta MST: 21.2 days
[26]
  Delta MST: 12.1 days
[27]
  Delta MST: 14.9 days
[11]
  No. of mice cured: 1
[15]
  No. of mice cured: 2
[16]
  No. of mice cured: 3

## CCN(CC)Cc1cc(Nc2ccnc3cc(Cl)ccc23)cc(-c2cccc(F)c2)c1O
[18]
  ED30: 12.4 mg/kg
[19]
  Delta MST: 5.6 days
[20]
  Delta MST: 15.8 days
[21]
  Delta MST: 12.8 days
[10]
  Delta MST: 0.4 days
[22]
  Delta MST: 23.2 days
[23]
  Delta MST: 14.8 days
[24]
  Delta MST: 1.8 days
[25]
  Delta MST: 23.6 days
[26]
  Delta MST: 13.8 days
[27]
  Delta MST: 25.1 days
[12]
  No. of mice cured: 3
[13]
  No. of mice cured: 2
[14]
  No. of mice cured: 1
[15]
  No. of mice cured: 3
[29]
  No. of mice cured: 1
[16]
  No. of mice cured: 3
[17]
  No. of mice cured: 2

## CCN(CC)Cc1cc(Nc2cc[n+]([O-])c3cc(Cl)ccc23)cc(-c2ccc(C(F)(F)F)cc2)c1O
[18]
  ED30: 7.4 mg/kg
[1]
  Delta MST: 0.2 days
[2]
  Delta MST: 27.9 days
[28]
  Delta MST: 13.2 days
[3]
  Delta MST: 2.6 days
[4]
  Delta MST: 33.6 days
[5]
  Delta MST: 12.7 days
[6]
  Delta MST: 28.6 days
[7]
  Delta MST: 13.6 days
[8]
  Delta MST: 19.7 days
[9]
  Delta MST: 16.5 days
[11]
  No. of mice cured: 1
[12]
  No. of mice cured: 3
[13]
  No. of mice cured: 2
[14]
  No. of mice cured: 2
[15]
  No. of mice cured: 2
[16]
  No. of mice cured: 1
[17]
  No. of mice cured: 3

## CCN(CC)Cc1cc(Nc2ccnc3cc(Cl)ccc23)cc(-c2c(F)c(F)c(F)c(F)c2F)c1O
[18]
  ED30: 7.4 mg/kg
[19]
  Delta MST: 12.9 days
[10]
  Delta MST: 3.5 days
[22]
  Delta MST: 18.8 days
[23]
  Delta MST: 47 days
[24]
  Delta MST: 7.9 days
[25]
  Delta MST: 18.8 days
[27]
  Delta MST: 20.5 days
[11]
  No. of mice cured: 2
[12]
  No. of mice cured: 4
[13]
  No. of mice cured: 1
[14]
  No. of mice cured: 5
[15]
  No. of mice cured: 4
[16]
  No. of mice cured: 5
[17]
  No. of mice cured: 5

## CCN(CC)Cc1cc(Nc2ccnc3cc(Cl)ccc23)cc(-c2ccc(C(F)(F)F)cc2)c1O
[18]
  ED30: 9.8 mg/kg
[19]
  Delta MST: 11 days
[20]
  Delta MST: 17 days
[21]
  Delta MST: 12 days
[10]
  Delta MST: 0 days
[22]
  Delta MST: 18.9 days
[23]
  Delta MST: 11.9 days
[24]
  Delta MST: 2 days
[25]
  Delta MST: 19.4 days
[26]
  Delta MST: 10.1 days
[27]
  Delta MST: 13 days
[11]
  No. of mice cured: 1
[13]
  No. of mice cured: 2
[15]
  No. of mice cured: 2
[16]
  No. of mice cured: 1
[17]
  No. of mice cured: 2

## CCN(CC)Cc1cc(Nc2ccnc3cc(Cl)ccc23)cc(-c2ccc(Cl)cc2)c1O [TEBAQUINE]
[19]
  Delta MST: 20.7 days
[20]
  Delta MST: 11.9 days
[10]
  Delta MST: 0.1 days
[22]
  Delta MST: 30.2 days
[23]
  Delta MST: 11.9 days
[24]
  Delta MST: 0.1 days
[25]
  Delta MST: 33.7 days
[26]
  Delta MST: 11.2 days
[11]
  No. of mice cured: 1
[12]
  No. of mice cured: 4
[13]
  No. of mice cured: 1
[14]
  No. of mice cured: 2
[15]
  No. of mice cured: 5
[16]
  No. of mice cured: 1
[17]
  No. of mice cured: 5
